# Experimental data as given in ChEMBL document CHEMBL1126641, “Synthesis and opioid activity of dynorphin A-(1-13)NH2 analogues containing cis- and trans-4-aminocyclohexanecarboxylic acid” (J Med Chem, 1993).
# Values joined by “and” are separate entries in the source; they are usually repeats but may differ in a detail not shown here. Equal entries are not always repeated. Residues, ends and D or L forms follow the SMILES beside them.
# Assays:
# [1] = biological target: Kappa-type opioid receptor (Cavia porcellus, UniProt P41144); assay: Compound was tested for binding affinity towards kappa opioid receptor in guinea pig cerebellar membrane using [3H]bremazocine; assay type: cell membranes, Cerebellum
# Kappa-type opioid receptor, sequence (P41144 whole entry): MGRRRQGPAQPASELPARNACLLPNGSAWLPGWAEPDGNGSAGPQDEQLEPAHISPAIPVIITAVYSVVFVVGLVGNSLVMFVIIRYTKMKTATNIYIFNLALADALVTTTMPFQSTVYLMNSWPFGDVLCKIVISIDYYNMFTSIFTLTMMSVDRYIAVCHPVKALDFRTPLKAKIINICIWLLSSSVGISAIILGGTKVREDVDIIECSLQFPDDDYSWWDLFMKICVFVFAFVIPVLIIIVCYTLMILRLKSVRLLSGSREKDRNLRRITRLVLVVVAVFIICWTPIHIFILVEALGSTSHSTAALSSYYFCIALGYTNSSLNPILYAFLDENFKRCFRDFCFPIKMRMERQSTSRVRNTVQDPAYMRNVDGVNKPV
# In short: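 Competitive inhibition of [3H]bremazocine binding to guinea pig cerebellar membranes. The incubation mixtures contained 100 nM DAMGO. Affinity is reported as Ki.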
# Mu-type opioid receptor = Mu-type opioid receptor (Rattus norvegicus, UniProt P33535); assay: Compound was tested for binding affinity towards mu-opioid receptor in rat forebrain membrane using [3H]DAMGO; assay type: cell membranes
# Mu-type opioid receptor, sequence (P33535 whole entry): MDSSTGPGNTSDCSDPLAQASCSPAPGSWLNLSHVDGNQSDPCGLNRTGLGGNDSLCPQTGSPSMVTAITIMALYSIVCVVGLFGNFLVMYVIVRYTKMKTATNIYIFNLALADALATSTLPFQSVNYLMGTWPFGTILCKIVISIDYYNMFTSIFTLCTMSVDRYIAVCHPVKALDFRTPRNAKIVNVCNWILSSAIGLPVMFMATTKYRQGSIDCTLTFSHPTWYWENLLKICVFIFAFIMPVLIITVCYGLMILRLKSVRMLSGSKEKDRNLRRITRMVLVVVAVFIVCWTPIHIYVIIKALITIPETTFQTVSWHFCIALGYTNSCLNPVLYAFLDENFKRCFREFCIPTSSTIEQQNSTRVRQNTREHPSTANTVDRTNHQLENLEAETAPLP
# [2] = biological target: Delta-type opioid receptor (Rattus norvegicus, UniProt P33533); assay: Compound was tested for binding affinity towards delta-opioid receptor in rat forebrain membrane using [3H]DPDPE; assay type: cell membranes
# Delta-type opioid receptor, sequence (P33533 whole entry): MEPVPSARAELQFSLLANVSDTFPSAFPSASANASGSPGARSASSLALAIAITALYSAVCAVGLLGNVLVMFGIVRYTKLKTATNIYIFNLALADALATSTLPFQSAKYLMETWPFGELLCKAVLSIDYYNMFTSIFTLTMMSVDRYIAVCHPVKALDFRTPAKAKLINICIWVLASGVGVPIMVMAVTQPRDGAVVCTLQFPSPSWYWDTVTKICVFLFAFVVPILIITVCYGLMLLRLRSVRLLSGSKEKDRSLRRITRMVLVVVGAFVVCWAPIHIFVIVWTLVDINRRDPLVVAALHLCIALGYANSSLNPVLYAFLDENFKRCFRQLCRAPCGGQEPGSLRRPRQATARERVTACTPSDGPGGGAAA
# [3] = biological target: T1, Opioid receptors; mu/kappa/delta (Homo sapiens, UniProt P41145+P41143+P35372); assay: Opioid receptor activity in guinea pig ileum assay; assay type: tissue-based, Cavia porcellus; details: target entry is the homologue from another species
# T1 sequence (P35372 whole entry, looked up): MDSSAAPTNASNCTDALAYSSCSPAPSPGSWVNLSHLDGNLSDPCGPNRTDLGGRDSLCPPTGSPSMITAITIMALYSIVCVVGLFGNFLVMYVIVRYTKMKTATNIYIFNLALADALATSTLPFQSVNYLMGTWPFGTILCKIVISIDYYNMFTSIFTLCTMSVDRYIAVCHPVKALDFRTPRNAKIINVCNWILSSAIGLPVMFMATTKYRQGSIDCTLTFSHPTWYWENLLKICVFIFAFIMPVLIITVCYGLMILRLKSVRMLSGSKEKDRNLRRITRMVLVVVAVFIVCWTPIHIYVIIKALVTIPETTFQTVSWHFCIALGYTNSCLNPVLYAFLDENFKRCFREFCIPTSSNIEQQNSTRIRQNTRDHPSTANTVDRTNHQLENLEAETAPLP
# T1 sequence (P41143 whole entry, looked up): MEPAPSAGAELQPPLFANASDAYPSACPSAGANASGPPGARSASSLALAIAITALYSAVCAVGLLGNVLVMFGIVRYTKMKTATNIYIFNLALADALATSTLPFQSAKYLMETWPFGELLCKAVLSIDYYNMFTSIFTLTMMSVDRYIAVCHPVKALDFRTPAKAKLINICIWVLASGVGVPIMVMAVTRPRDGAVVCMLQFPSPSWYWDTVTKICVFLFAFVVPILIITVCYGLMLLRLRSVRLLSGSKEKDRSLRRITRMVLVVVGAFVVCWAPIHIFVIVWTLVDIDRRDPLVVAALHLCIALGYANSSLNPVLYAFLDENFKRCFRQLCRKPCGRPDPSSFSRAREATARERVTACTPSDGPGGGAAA
# T1 sequence (P41145 whole entry, looked up): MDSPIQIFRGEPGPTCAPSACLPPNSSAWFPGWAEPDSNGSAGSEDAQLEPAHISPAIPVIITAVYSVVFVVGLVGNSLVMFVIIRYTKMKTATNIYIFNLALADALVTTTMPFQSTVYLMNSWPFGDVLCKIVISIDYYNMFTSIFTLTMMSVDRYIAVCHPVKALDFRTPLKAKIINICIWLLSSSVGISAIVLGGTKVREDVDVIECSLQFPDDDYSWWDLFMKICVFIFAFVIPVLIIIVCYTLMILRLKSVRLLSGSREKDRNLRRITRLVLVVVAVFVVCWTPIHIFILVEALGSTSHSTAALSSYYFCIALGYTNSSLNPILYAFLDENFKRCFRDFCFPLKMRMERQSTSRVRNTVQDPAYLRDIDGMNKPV
# [4] = biological target: T1, Opioid receptors; mu/kappa/delta; assay: ratio is kappa/mu/delta opioid receptors; assay type: protein assay
# In short: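 The Ki ratio κ/μ/δ is taken from three binding assays. κ: [3H]bremazocine on guinea pig cerebellar membranes, with 100 nM DAMGO present. μ: [3H]DAMGO on rat forebrain membranes. δ: [3H]DPDPE on rat forebrain membranes.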
compound,measurement,setting,value
CC[C@H](C)[C@H](NC(=O)[C@H](CCCN=C(N)N)NC(=O)[C@H](CCCN=C(N)N)NC(=O)[C@H](CC(C)C)NC(=O)[C@H](Cc1ccccc1)NC(=O)CNC(=O)C(C)(C)NC(=O)[C@@H](N)Cc1ccc(O)cc1)C(=O)N[C@@H](CCCN=C(N)N)C(=O)N1CCC[C@H]1C(=O)N[C@@H](CCCCN)C(=O)N[C@@H](CC(C)C)C(=O)N[C@@H](CCCCN)C(N)=O (HELM PEPTIDE1{Y.[Aib].G.F.L.R.R.I.R.P.K.L.K.[am]}$$$$V2.0),Ki,[1],50 nM
same,Ki,Mu-type opioid receptor,10 nM
CC[C@H](C)[C@H](NC(=O)[C@H](CCCN=C(N)N)NC(=O)[C@H](CCCN=C(N)N)NC(=O)[C@H](CC(C)C)NC(=O)[C@H](Cc1ccccc1)NC(=O)CNC(=O)CNC(=O)[C@@H](N)Cc1ccc(O)cc1)C(=O)N[C@@H](CCCN=C(N)N)C(=O)N1CCC[C@H]1C(=O)N[C@@H](CCCCN)C(=O)N[C@@H](CC(C)C)C(=O)N[C@@H](CCCCN)C(N)=O,Ki,[1],0.146 nM
same,Ki,[2],3.88 nM
same,IC50,[3],0.24 nM
same,Ki,Mu-type opioid receptor,0.194 nM
CC[C@H](C)[C@H](NC(=O)[C@H](CCCN=C(N)N)NC(=O)[C@H](CCCN=C(N)N)NC(=O)[C@H](CC(C)C)NC(=O)[C@H](Cc1ccccc1)NC(=O)C1CCC(NC(=O)[C@@H](N)Cc2ccc(O)cc2)CC1)C(=O)N[C@@H](CCCN=C(N)N)C(=O)N1CCC[C@H]1C(=O)N[C@@H](CCCCN)C(=O)N[C@@H](CC(C)C)C(=O)N[C@@H](CCCCN)C(N)=O (stereo partly specified) (HELM PEPTIDE1{Y.[O=C(C1CCC(N[*:1])CC1)[*:2]].F.L.R.R.I.R.P.K.L.K.[am]}$$$$V2.0),Ki,[1],13.4 nM and 9.1 nM
same,Ratio,[4],4.62 and 3.66
same,Ki,[2],1370 nM and 1910 nM
same,IC50,[3],4090 nM
same,Ki,Mu-type opioid receptor,275 nM and 117 nM
